Measurements published in publication PMC3634367 (Biochemistry, 2011).
Values belong to the compound of their own block, whether it stands above or below them. Non-standard residues stand in square brackets, D forms with d. Residues, ends and D or L forms follow the SMILES beside them. pT = C[C@@H](OP(=O)(O)O)[C@H](N)C(=O)O; pS = N[C@@H](COP(=O)(O)O)C(=O)O

How the values were obtained:
[1] = target: T1, wt-arr2_1-418 (full-length human arrestin-2) (Homo sapiens, UniProt P49407); assay: Isothermal titration calorimetry; format: binding
How it was run: (§1)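 Untagged protein from E. coli BL21, purified by ammonium sulfate precipitation, heparin affinity and size exclusion. ITC at 283K in 10 mM NaH2PO4 pH 7.0, 100 mM NaCl: cell arrestin-2 0.01 mM, syringe test peptide 0.5 mM. 13 injections of 15 ul, 210 s apart, up to 2-fold peptide excess. Peptide dilution heats into buffer run as control. Isotherms fitted to one-site, 1:1 model.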

[2] = target: T2, tr-arr2_1-382 (truncated human arrestin-2 mutant) (Homo sapiens, UniProt P49407); assay: Isothermal titration calorimetry; format: binding
How it was run: as §1

[3] = target: wild-type human arrestin-2 (wt-arr2_(1-418)) (human) (UniProt P49407); assay: ITC
[4] = target: truncated human arrestin-2 mutant comprised of residues 1-382 (tr-arr2_(1-382)) (human) (UniProt P49407); assay: ITC
[5] = target: T2, tr-arr2_1-382 (truncated human arrestin-2 mutant); assay: Transferred NOESY NMR of arrestin-peptide mixture, truncated arrestin-2; format: binding; details: 0.1 mM tr-arr2_1-382, 1 mM peptide (1:10), pH 6.9-7.1, 10°C, 600 MHz
[6] = target: T1, wt-arr2_1-418 (full-length human arrestin-2); assay: Transferred NOESY NMR of arrestin-peptide mixture, full-length arrestin-2; format: binding; details: 0.1 mM wt-arr2_1-418, 1 mM peptide (1:10), pH 6.9-7.1, 10°C, 600 MHz
arrestin-2 = details: doubly phosphorylated Thr419-ASN439 peptide of CB1 C-terminus; cited from earlier work
[7] = ITC, 283K, 10 mM NaH2PO4 pH 7.0, 100 mM NaCl

T2 sequence (P49407 1-382, change not shown): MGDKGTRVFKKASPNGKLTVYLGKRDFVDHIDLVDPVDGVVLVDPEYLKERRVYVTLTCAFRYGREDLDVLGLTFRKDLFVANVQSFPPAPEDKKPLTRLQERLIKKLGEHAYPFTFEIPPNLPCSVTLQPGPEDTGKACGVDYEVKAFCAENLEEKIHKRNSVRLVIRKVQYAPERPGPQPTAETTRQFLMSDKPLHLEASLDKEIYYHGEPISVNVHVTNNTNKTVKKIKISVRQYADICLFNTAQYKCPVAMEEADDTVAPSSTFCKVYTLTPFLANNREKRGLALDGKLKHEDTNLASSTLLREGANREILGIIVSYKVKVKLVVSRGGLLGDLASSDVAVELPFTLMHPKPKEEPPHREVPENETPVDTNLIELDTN
T1 sequence (P49407 whole entry): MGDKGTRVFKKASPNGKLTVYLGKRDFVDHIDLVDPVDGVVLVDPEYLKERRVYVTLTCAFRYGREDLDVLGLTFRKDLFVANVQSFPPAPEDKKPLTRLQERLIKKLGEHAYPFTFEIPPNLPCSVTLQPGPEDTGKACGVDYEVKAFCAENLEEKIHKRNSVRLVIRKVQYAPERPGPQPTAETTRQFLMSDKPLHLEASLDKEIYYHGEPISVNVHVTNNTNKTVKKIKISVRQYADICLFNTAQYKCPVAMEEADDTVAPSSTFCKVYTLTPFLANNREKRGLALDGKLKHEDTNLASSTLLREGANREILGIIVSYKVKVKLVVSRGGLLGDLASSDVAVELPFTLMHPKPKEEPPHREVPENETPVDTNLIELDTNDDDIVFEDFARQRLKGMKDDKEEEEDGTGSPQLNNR
Sequence of truncated human arrestin-2 mutant comprised of residues 1-382 (tr-arr2_(1-382)) (human) (P49407 1-382, change not shown): as the sequence (P49407 1-382, change not shown) above
Sequence of wild-type human arrestin-2 (wt-arr2_(1-418)) (human) (P49407 whole entry, the tested form may be a part): as the sequence (P49407 whole entry) above

Kd [1]: ~116 µM
Kd [2]: ~2.2 µM
Compound: CC[C@H](C)[C@H](NC(=O)[C@H](CCCCN)NC(=O)[C@@H](NC(=O)[C@@H](N)[C@@H](C)O)C(C)C)C(=O)N[C@@H](C)C(=O)N[C@@H](CCCCN)C(=O)N[C@H](C(=O)N[C@H](C(=O)N[C@@H](CCSC)C(=O)N[C@@H](COP(=O)(O)O)C(=O)N[C@H](C(=O)N[C@@H](COP(=O)(O)O)C(=O)N[C@H](C(=O)N[C@@H](CC(=O)O)C(=O)N[C@H](C(=O)N[C@@H](COP(=O)(O)O)C(=O)N[C@@H](C)C(=O)N[C@@H](CCC(=O)O)C(=O)N[C@@H](C)C(=O)N[C@@H](CC(C)C)C(=O)O)[C@@H](C)OP(=O)(O)O)[C@@H](C)O)C(C)C)[C@@H](C)OP(=O)(O)O)C(C)C [CB1^5P454-473] (H-TVKIAKV[pT]M[pS]V[pS]TD[pT][pS]AEAL-OH)

Kd [3]: 116 µM
Kd [4]: 2.2 µM
Compound: CB1^5P_(454-473), pentaphosphorylated peptide mimicking residues 454-473 of CB1

Compound: TVKIAKVTMSVSTDTSAEAL [CB1_454-473]
interaction by ITC [1, 7]: no indication of an interaction
nOe change on addition of arrestin / interaction [5]: no additional peaks in the nOe spectra compared to the free peptide spectrum suggesting little or no interaction
nOe change on addition of arrestin / interaction [6]: no additional peaks in the nOe spectra compared to the free peptide spectrum suggesting little or no interaction
interaction by ITC [2, 7]: no indication of an interaction

Compound: doubly phosphorylated version of a peptide corresponding to residues Thr419-ASN439 of the CB1 C-terminus: doubly phosphorylated peptide corresponding to residues Thr419-ASN439 of the CB1 C-terminus, responsible for desensitization
binding and bound conformation (arrestin-2): binds to arrestin-2 and adopts helical conformations in the vicinity of the phosphorylated residues
